The record followed here is ChEMBL document CHEMBL1141075, “4-Oxo-4,7-dihydrothieno[2,3-b]pyridines as non-nucleoside inhibitors of human cytomegalovirus and related herpesvirus polymerases” (J Med Chem, 2005).

Data set [1] is described as follows: Toxicity on uninfected human foreskin fibroblast cells determined in microscopic evaluation and quantitative neutral red dye uptake assay. In kind it is cell-based. To be noted: uninfected human foreskin fibroblast (HFF) cells. An outline of the steps:
(§1)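 Uninfected cells were seeded as subconfluent monolayers and exposed to compound for 3 days. Viability was judged both by microscopic inspection and by quantitative neutral red dye uptake, giving CC50.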

The nature of data set [2]: Toxicity on uninfected African green monkey kidney cells determined in microscopic evaluation and quantitative neutral red dye uptake assay. In kind it is cell-based. To be noted: chlorocebus sabaeus, uninfected African green monkey kidney (Vero) cells. Summed up: as §1
Data set [3] deals with T1, DNA polymerase catalytic subunit (Herpes simplex virus (type 1 / strain 17), UniProt P04293).
T1 sequence (P04293 whole entry): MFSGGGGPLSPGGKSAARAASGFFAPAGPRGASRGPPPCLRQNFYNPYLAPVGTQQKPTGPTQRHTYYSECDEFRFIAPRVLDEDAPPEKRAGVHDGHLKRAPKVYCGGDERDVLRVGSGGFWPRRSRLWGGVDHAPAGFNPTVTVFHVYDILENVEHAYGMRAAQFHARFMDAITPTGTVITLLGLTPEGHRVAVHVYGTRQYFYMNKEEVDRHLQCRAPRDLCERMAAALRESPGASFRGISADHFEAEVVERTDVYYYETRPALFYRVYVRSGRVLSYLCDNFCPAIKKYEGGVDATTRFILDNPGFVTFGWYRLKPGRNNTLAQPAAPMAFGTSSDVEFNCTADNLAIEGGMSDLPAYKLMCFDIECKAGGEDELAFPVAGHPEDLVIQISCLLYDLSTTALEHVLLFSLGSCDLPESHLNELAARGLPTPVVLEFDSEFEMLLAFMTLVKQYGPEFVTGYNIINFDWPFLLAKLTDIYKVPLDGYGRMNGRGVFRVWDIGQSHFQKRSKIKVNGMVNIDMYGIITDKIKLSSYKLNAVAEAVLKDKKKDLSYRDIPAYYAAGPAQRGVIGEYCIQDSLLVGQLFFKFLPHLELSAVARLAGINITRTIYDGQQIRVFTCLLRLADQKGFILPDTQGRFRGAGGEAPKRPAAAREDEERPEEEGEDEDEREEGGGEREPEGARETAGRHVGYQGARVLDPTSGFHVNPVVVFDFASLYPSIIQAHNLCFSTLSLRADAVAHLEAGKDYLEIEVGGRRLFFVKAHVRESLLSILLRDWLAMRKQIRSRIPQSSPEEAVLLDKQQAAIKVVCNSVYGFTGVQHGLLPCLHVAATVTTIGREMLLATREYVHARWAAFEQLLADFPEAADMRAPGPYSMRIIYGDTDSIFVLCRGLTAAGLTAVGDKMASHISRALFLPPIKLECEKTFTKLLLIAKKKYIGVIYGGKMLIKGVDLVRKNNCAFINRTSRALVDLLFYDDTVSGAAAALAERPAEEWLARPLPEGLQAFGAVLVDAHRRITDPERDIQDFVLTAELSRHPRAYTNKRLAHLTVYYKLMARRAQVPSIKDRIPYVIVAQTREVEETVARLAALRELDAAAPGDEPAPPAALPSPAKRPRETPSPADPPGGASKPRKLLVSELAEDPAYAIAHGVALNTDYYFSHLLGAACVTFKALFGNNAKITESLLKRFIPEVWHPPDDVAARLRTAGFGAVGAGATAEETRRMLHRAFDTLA
The data set can be described thus: Inhibition of herpes simplex virus type 1 DNA polymerase (95 uL) activity in a solution containing […] HEPES (pH 7.5), incubation for 12 minutes at 26 degrees C. Details: species or system Human alphaherpesvirus 1.

The test system of data set [4] is HFF. The data set can be described thus: Antiviral activity against human cytomegalovirus (Davis strain) grown on human foreskin fibroblast cells determined by reduction in plaque formation upon incubation at 37 degrees C with the compound dissolved in DMSO. In kind it is functional, cell-based.
In data set [5] the test system is HFF. In words: Antiviral activity against Varicella-Zoster virus (Webster strain) grown on human foreskin fibroblast cells determined by vedduction in plaque formation upon incubation at 37 degrees C with the compound dissolved in DMSO until plaque were formed. In kind it is functional, cell-based. An outline of the steps: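 Monolayers of human foreskin fibroblasts were infected with about 50 PFU per well for 1 h at 37 °C. The inoculum was then replaced with DMEM containing 10% FBS, 0.8% carboxymethyl cellulose and diluted compound from 200-fold DMSO stocks. Plates were incubated at 37 °C until plaques formed. Plaques were counted microscopically or after 0.1% crystal violet staining. IC50 came from linear regression of % inhibition versus untreated controls.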

In data set [6] the test system is Vero. In words: Antiviral activity against herpes simplex virus type 1 (KOS strain) grown on human foreskin fibroblast cells determined by vedduction in plaque formation upon incubation at 37 degrees C with the compound dissolved in DMSO until plaque were formed. In kind it is functional, cell-based. Summed up:
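HSV-1 KOS, about 50 PFU per well, was adsorbed for 1 h at 37 °C. The inoculum was then replaced with drug dilutions from 200-fold DMSO stocks in DMEM containing 10% FBS and 0.8% carboxymethyl cellulose. Cultures were kept at 37 °C until plaques appeared. Plaques were counted microscopically or by crystal violet staining (0.1% in 20% ethanol). IC50 came from linear regression of % inhibition relative to the uninhibited control.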

For data set [7], the target named is T2, DNA polymerase alpha catalytic subunit (Homo sapiens, UniProt P09884).
T2 sequence (P09884 whole entry): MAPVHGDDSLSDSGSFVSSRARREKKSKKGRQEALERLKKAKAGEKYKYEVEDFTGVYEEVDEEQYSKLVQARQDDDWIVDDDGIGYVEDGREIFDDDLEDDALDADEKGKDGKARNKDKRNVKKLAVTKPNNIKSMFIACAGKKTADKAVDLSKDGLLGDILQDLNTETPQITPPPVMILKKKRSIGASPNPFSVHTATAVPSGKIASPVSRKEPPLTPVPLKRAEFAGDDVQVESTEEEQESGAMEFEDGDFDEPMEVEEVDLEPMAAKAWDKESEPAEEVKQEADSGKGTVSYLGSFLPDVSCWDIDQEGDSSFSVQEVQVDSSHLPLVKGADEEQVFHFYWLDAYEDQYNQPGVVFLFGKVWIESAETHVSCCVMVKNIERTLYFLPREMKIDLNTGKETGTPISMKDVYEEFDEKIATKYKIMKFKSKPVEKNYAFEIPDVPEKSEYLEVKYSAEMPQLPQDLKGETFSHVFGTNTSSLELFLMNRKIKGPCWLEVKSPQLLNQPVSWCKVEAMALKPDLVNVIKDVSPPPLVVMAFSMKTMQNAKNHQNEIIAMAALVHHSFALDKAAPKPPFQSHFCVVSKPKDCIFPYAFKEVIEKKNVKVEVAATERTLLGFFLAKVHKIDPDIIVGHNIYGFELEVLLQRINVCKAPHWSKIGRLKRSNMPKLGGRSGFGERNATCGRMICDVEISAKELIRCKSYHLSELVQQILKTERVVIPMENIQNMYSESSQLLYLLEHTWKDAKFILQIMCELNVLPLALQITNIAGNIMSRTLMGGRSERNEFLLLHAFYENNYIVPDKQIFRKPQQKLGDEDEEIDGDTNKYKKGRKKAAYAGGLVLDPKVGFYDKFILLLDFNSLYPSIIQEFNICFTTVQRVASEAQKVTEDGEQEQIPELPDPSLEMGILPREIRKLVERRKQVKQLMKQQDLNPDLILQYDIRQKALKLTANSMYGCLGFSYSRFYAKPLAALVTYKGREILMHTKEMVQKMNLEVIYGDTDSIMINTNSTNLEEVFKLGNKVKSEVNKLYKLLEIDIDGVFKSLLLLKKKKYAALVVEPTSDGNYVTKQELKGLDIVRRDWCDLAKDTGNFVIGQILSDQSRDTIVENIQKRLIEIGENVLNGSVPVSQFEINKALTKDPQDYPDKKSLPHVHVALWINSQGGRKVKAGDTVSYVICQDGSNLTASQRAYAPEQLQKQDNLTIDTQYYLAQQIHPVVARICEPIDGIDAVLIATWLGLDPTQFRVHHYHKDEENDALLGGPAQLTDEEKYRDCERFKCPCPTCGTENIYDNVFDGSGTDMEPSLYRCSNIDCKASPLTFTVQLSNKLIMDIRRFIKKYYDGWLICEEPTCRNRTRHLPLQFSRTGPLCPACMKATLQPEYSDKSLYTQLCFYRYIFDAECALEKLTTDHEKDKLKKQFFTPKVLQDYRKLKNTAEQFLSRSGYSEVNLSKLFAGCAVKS
In words: Inhibition of human alpha DNA polymerase (95 uL) activity in a solution containg […] HEPES (pH 7.5) upon incubation for 12 minutes at 26 degrees C with the compound dissolved in DMSO.

The subject of data set [8] is Vero. In words: cells. To be noted: Chlorocebus sabaeus, 1 h.
The test system of data set [9] is Vero. The data set can be described thus: cells. To be noted: Chlorocebus sabaeus, 1 h. This is another data set of the same source.
Data set [10] deals with Vero. In words: cells. To be noted: Chlorocebus sabaeus, 1 h. The source holds these as a separate data set.
Data set [11] concerns Vero. In words: cells. To be noted: Chlorocebus sabaeus, 1 h. This is another data set of the same source.
In data set [12] the test system is Vero. In words: cells. To be noted: Chlorocebus sabaeus, 1 h. This is another data set of the same source.
Data set [13] deals with Vero. The data set can be described thus: cells. To be noted: Chlorocebus sabaeus, 1 h. This is another data set of the same source.
Data set [14] deals with Vero. The data set can be described thus: cells. To be noted: Chlorocebus sabaeus, 1 h. This is another data set of the same source.
Data set [15] relates to Vero. The data set can be described thus: cells. To be noted: Chlorocebus sabaeus, 1 h. The source holds these as a separate data set.
The subject of data set [16] is Vero. The data set can be described thus: cells. To be noted: Chlorocebus sabaeus, 1 h. This is another data set of the same source.
The test system of data set [17] is HFF. The data set can be described thus: Antiviral activity against human cytomegalovirus Ad169 (V823A) plaque forming unit grown on Human foreskin fibroblast cells upon incubation for 1 hour at 37 degrees C with compound dissolved in DMSO. In kind it is functional, cell-based. Summed up:
(§2)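 Plaque reduction: about 50 PFU added per well of a 24-well dish of the appropriate cells, 1 h at 37 °C, then the inoculum was replaced by drug-containing DMEM with 10% FBS and 0.8% carboxymethyl cellulose. DMSO stocks were 200-fold. Plates were held at 37 °C until plaques formed. Plaques were counted microscopically or after crystal violet stain. Percent inhibition was taken against the uninhibited control, with IC50 by linear regression.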

The subject of data set [18] is HFF. In words: Antiviral activity against human cytomegalovirus Ad169 (WT) plaque forming unit grown on Human foreskin fibroblast cells upon incubation for 1 hour at 37 degrees C with compound dissolved in DMSO. In kind it is functional, cell-based. Summed up: as §2

Usually CC50 stands for the concentration at which the toxic effect on the cells reaches its halfway point. Broadly, the IC50 is the concentration needed to halve the response being measured.

For `Cn1cc(C(=O)NCc2ccc(Cl)cc2)c(=O)c2cc(CCCO)sc21`, the CC50 in data set [1] and in data set [2] was over 100 µM in each case. Besides, the 50% inhibitory concentration (IC50) was 0.5 µM in [3]; 0.6 µM with HFF [4]; 0.09 µM in the data set on HFF [5]; 3 µM with Vero [6]; over 40 µM in [7].
As for `Nc1nc2c(ncn2COCCO)c(=O)[nH]1` [ACYCLOVIR], the CC50 in data set [1] and in data set [2] was over 100 µM each time. Moreover, the IC50 was 3.5 µM with Vero [8]; over 10 µM in the data set with Vero [9]; over 10 µM in the data set on Vero [10]; 4.4 µM with Vero [11]; 5.4 µM in the data set on Vero [12]; 2.4 µM with Vero [13]. In addition, the IC50 in the data set on Vero [14] was over 10 µM; in the data set with Vero [15], over 10 µM; with Vero [16] it was 2.8 µM.
Consider `Nc1nc2c(ncn2COC(CO)CO)c(=O)[nH]1` [GANCICLOVIR], for which the cytotoxic concentration (CC50) in data set [1] and in data set [2] was over 100 µM in each case. In addition, the IC50 in the data set on HFF [17] and in the data set with HFF [18] was 0.8 µM in each case.
